ChEMBL document CHEMBL1135421, “2-(Anilinomethyl)imidazolines as alpha1 adrenergic receptor agonists: the discovery of alpha1a subtype selective 2'-alkylsulfonyl-substituted analogues” (J Med Chem, 2002)
Values joined by “and” are separate entries in the source; they are usually repeats but may differ in a detail not shown here. Identical values can stand only once.

Columns and labels:
[1] = target: T1, Alpha-2A adrenergic receptor (Homo sapiens) (UniProt P08913); test: Efficacy as percentage of the maximal effect observed for nonselective agonist UK-14304 in CHO cells expressing human Alpha-2A adrenergic receptor; assay type: functional, cell-based
T1 sequence (whole entry): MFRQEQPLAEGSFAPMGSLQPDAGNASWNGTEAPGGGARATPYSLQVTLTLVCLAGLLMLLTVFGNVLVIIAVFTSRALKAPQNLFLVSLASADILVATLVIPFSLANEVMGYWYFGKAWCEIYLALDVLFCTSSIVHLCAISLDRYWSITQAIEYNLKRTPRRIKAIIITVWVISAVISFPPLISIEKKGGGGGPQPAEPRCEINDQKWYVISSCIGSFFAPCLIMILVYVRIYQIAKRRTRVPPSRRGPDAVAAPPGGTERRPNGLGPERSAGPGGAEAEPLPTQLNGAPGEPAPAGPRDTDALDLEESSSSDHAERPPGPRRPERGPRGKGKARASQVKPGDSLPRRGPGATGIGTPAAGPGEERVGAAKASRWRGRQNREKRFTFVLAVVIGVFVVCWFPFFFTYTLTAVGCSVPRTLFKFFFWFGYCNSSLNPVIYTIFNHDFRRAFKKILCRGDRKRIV

[2] = target: T2, Alpha-1D adrenergic receptor (Homo sapiens, UniProt P25100); test: Agonist potency at Alpha-1D adrenergic receptor assayed in rat-1 fibroblasts expressing human Alpha-1D adrenergic receptor; assay type: functional
T2 sequence (P25100 whole entry): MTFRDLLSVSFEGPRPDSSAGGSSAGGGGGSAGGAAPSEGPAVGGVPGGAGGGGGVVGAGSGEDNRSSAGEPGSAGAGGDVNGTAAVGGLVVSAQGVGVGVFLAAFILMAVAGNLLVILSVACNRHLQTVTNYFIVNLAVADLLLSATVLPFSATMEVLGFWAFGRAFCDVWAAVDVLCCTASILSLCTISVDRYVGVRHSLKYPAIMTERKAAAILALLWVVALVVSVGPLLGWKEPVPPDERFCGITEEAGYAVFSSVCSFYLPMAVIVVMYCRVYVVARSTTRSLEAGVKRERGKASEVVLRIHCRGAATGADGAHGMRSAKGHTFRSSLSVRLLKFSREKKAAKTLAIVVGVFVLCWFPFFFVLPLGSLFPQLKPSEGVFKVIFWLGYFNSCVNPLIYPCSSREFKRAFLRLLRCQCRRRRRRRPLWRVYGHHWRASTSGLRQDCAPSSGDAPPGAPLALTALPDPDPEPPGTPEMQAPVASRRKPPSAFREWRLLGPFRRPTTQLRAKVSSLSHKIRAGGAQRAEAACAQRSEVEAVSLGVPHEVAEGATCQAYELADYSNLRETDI
Outline: (§1)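 Rat-1 fibroblasts expressing human α1a/α1b/α1d, grown in DMEM with 10% heat-inactivated FBS and 0.6 mg/mL G418, plated 6000 cells/well and cultured 48 h at 37 °C. Loaded 2 h at 37 °C with Calcium Green (4 μM), 0.2% pluronic acid and 2.5 mM probenecid in HEPES buffer pH 7.4. FLIPR read at room temperature: 10 s baseline, then 50 s after compound. 11-point curves as % of 40 μM phenylephrine response, top concentration typically 5 μM.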

[3] = target: T3, Alpha-1A adrenergic receptor (Homo sapiens, UniProt P35348); test: Agonist potency at Alpha-1 adrenergic receptor assayed in rat-1 fibroblasts expressing human Alpha-1 adrenergic receptor; assay type: functional; outline: as §1
T3 sequence (P35348 whole entry): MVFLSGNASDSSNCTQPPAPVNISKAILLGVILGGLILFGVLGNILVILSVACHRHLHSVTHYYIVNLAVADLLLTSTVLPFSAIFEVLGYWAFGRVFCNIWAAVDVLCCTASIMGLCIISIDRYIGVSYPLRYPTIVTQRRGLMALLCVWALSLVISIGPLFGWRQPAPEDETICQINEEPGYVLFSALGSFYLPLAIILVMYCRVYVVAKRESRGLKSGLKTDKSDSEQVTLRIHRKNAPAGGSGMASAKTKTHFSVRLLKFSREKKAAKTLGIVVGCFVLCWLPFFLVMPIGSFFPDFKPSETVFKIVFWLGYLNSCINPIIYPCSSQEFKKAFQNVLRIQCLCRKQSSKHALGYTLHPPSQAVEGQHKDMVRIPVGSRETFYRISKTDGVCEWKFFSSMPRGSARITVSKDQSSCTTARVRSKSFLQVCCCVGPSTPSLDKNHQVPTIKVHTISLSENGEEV

[4] = target: T4, Alpha-2C adrenergic receptor (Homo sapiens) (UniProt P18825); test: Efficacy as percentage of the maximal effect observed for nonselective agonist UK-14304 in CHO cells expressing human Alpha-2C adrenergic receptor; assay type: functional, cell-based
T4 sequence (whole entry): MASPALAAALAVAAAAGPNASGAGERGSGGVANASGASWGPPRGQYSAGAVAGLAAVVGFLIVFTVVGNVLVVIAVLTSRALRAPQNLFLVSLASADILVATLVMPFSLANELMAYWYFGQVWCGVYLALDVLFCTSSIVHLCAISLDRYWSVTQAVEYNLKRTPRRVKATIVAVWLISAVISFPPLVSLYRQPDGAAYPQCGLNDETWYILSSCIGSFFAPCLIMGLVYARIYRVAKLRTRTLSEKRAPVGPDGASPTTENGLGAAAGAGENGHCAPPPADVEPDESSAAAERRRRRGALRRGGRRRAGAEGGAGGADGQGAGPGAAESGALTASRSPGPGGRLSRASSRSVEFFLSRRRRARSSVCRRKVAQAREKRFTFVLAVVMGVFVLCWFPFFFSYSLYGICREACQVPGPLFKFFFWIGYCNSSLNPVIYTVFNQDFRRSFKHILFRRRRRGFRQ

[5] = target: T5, Alpha-1B adrenergic receptor (Homo sapiens, UniProt P35368); test: Agonist potency at Alpha-1B adrenergic receptor expressed in rat-1 fibroblasts; assay type: functional
T5 sequence (P35368 whole entry): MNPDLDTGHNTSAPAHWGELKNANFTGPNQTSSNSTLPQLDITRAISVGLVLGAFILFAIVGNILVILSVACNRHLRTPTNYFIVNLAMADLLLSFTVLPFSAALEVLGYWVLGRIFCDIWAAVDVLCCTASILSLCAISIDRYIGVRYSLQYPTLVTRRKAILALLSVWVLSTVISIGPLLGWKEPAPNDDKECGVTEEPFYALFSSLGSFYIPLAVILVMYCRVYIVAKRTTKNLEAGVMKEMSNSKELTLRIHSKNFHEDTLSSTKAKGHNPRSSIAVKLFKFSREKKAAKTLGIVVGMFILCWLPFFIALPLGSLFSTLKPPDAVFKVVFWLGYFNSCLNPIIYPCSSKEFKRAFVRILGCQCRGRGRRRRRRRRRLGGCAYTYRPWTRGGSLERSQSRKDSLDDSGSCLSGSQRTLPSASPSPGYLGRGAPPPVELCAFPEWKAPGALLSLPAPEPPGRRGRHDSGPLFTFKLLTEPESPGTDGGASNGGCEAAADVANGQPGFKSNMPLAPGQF

[6] = target: T6, Alpha-2C adrenergic receptor (Homo sapiens, UniProt P18825); test: Affinity to human Alpha-2C adrenergic receptor determined by radioligand binding techniques from chinese hamster ovary (CHO) cells; assay type: cell-based
T6 sequence (P18825 whole entry): T4 sequence (whole entry)

[7] = target: T5, Alpha-1B adrenergic receptor; test: Affinity to human Alpha-1B adrenergic receptor determined by radioligand binding techniques from rat-1 fibroblasts membranes
[8] = target: T7, Alpha-2B adrenergic receptor (Homo sapiens, UniProt P18089); test: Affinity to human Alpha-2B adrenergic receptor determined by radioligand binding techniques from chinese hamster ovary (CHO) cells; assay type: cell-based
T7 sequence (P18089 whole entry): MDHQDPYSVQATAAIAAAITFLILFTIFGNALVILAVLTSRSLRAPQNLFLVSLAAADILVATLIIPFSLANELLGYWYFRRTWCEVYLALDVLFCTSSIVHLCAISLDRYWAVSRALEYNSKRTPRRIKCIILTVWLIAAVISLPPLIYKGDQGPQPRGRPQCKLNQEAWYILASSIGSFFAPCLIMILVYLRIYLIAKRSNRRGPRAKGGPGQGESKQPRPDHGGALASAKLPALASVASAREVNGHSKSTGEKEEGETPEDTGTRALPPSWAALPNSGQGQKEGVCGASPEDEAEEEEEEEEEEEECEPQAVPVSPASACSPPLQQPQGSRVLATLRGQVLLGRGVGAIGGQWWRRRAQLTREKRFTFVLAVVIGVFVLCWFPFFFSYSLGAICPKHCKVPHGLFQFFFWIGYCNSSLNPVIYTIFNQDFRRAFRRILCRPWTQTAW

[9] = target: T2, Alpha-1D adrenergic receptor; test: Affinity to human Alpha-1D adrenergic receptor determined by radioligand binding techniques from rat-1 fibroblasts membranes
[10] = target: T8, Alpha-2A adrenergic receptor (Homo sapiens, UniProt P08913); test: Affinity to human Alpha-2A adrenergic receptor determined by radioligand binding techniques from chinese hamster ovary (CHO) cells; assay type: cell-based
T8 sequence (P08913 whole entry): T1 sequence (whole entry)

[11] = target: T3, Alpha-1A adrenergic receptor; test: Affinity to Alpha-1 adrenergic receptor determined by radioligand binding techniques from rat-1 fibroblasts membranes
[12] = target: T8, Alpha-2A adrenergic receptor; test: Agonist potency at Alpha-2A stably expressed in CHO cells.; assay type: functional, cell-based
[13] = target: T9, Alpha-1A adrenergic receptor (Homo sapiens) (UniProt P35348); test: Efficacy as % of the maximal effect observed for nonselective agonist phenylephrine in rat-1 fibroblasts expressing human Alpha-1 adrenergic receptor; assay type: functional; outline: as §1
T9 sequence (whole entry): T3 sequence (P35348 whole entry)

[14] = target: T6, Alpha-2C adrenergic receptor; test: Agonist potency at Alpha-2C adrenergic receptor assayed in CHO cells expressing human Alpha-2C adrenergic receptor; assay type: functional, cell-based

Cc1cc(C(C)(C)C)c(O)c(C)c1CC1=NCCN1
Max [1]: 88%

COc1ccc(S(C)(=O)=O)c(NCC2=NCCN2)c1
EC50 [2]: > 100 µM
EC50 [3]: 0.0141 µM
Max [4]: 49%
EC50 [5]: > 100 µM
Ki [6]: > 5.01 µM
Max [1]: 16%
Ki [7]: 4.57 µM
Ki [8]: > 6.31 µM
Ki [9]: 7.59 µM
Ki [10]: 3.63 µM
Ki [11]: 1.62 µM
EC50 [12]: > 10 µM and 3.31 µM
Max [13]: 102%

CS(=O)(=O)Nc1ccc(F)c([C@@H](O)CN)c1 [NS-49]
EC50 [2]: > 100 µM
EC50 [3]: 0.158 µM
Max [4]: 87%
EC50 [5]: > 100 µM
Max [1]: 34%
EC50 [14]: 2 µM
Ki [7]: 11.2 µM
Ki [11]: 1.12 µM
EC50 [12]: > 10 µM
Max [13]: 109%

O=S1(=O)CCCc2cccc(NCC3=NCCN3)c21
EC50 [2]: > 100 µM
EC50 [3]: > 100 µM
Max [4]: 69%
EC50 [5]: > 100 µM
Ki [6]: 2.69 µM
Max [1]: 29%
EC50 [14]: 6.31 µM
Ki [7]: 2.14 µM
Ki [9]: > 15.8 µM
Ki [10]: 0.794 µM
Ki [11]: 0.617 µM
EC50 [12]: > 10 µM
